Measured values of several laboratories.
CDK4: Cyclin-dependent kinase 4 (CDK4, Homo sapiens, UniProt P11802)

C#Cc1n[nH]c2c(-c3cn([C@@H](C)c4ccccn4)c(=O)[nH]c3=O)cc(F)cc12  inhibition (Tyrosine-protein kinase Fes/Fps (FES, Homo sapiens, UniProt P07332); enzyme activity, inhibitor; 0.1 µM): 10%
Clc1cccc(-c2c[nH]c3nccc(N4CCOCC4)c23)c1  ΔTm (Serine/threonine-protein kinase 3 (STK3, Homo sapiens, UniProt Q13188); thermal stability, DSF): > 7.4 °C
CCOC(=O)[C@H]1Cc2c(cc([N+](=O)[O-])cc2[N+](=O)[O-])[C@H](O)[C@]12C(=O)Nc1ccc(F)cc12  inhibition (CDK4; cell-free assay, inhibitor, TR-FRET; 1 µM): 32.6%
Cc1nn(C)cc1-c1nc2c(N3CCN(Cc4ccc(Cl)cc4)CC3)c(Cl)cnc2[nH]1  remaining binding (Serine/threonine-protein kinase MRCK beta (CDC42BPB, Homo sapiens, UniProt Q9Y5S2); binding, competition with immobilised ligand; 1 µM): 55%
COCCCOc1cc(C[C@@H](C[C@H](N)[C@@H](O)C[C@H](C(=O)NCC(C)(C)C(N)=O)C(C)C)C(C)C)ccc1OC  inhibition (Renin (REN, Homo sapiens, UniProt P00797); enzyme activity, inhibitor; 10 nM): 70%
COc1ncccc1-c1cnn2ccc(N3CCN(C(=O)OC(C)C)CC3)nc12  remaining binding (Myosin-IIIb (MYO3B, Homo sapiens, UniProt Q8WXR4); binding, competition with immobilised ligand; 1 µM): 100%
COC(=O)[C@H](CCCNC(=N)N)NC(=O)c1ccccc1  Km (Protein-arginine deiminase type-3 (PADI3, Homo sapiens, UniProt Q9ULW8); enzyme activity, substrate): 10.8 mM
CCOC(=O)[C@H]1Cc2c(cc([N+](=O)[O-])cc2[N+](=O)[O-])[C@@H](O)[C@@]12C(=O)Nc1ccc([N+](=O)[O-])cc12  inhibition (CDK4; cell-free assay, inhibitor, TR-FRET; 1 µM): 42.8%
Nc1ncc(-c2nc(N3CCOCC3)nc(N3CCOCC3)n2)c(C(F)F)n1  remaining binding (Fibroblast growth factor receptor 3 (FGFR3, Homo sapiens, UniProt P22607, G697C); cell-free assay, competition with immobilised ligand; 10 µM): 83%
